# SENP1 inh: human SENP1 catalytic domain inhibitors, primary screen, biochemical, FRET, uHTS | Sentrin-specific protease 1 (Homo sapiens), Q9P0U3 | recombinant SENP1 catalytic domain, CyPet-SUMO1-YPet FRET cleavage | inhibition, % at 10 µM | actives 0.21% (n = 360,000);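 active means inhibition at least 30% at 10 µM, raw YFP signal under a set limit, fluorescence ratio 0.5 to 1.5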;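 further: 0% = enzyme with DMSO and 100% = no enzyme wells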
#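 Material – human SENP1 catalytic domain · Input – SENP1 enzyme, 20 pM final · Compound dosing – single concentration of 10 µM compound, 0.5% DMSO final · Timing – enzyme reaction for 50 min at room temperature, dark · Measured by – FRET fluorescence in CFP and YFP emission channels · Control set – no-enzyme wells low, DMSO-plus-enzyme wells high control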
# SENP8 block-1: human SENP8 protease inhibitors, primary screen, biochemical, fluorescence, Nedd8 protein substrate, uHTS | AID 602440, 2012 | recombinant SENP8 | inhibition, % at 20 µM | actives 0.64% (n = 360,000) | Sentrin-specific protease 8 (Homo sapiens), Q96LD8; in the data active means inhibition mostly above about 40%, no sharp cut-off; inactive means mostly below about 27%
# SENP8 block-2: SENP8 protease inhibitors, primary screen, biochemical, luminescence | actives 1.2% (n = 330,000) | inhibition, % at 10 µM | AID 2540, 2010 | purified SENP8, Z-RLRGG-aminoluciferin cleavage; in the data active means inhibition above about 50%
# SENP6 block: SENP6 protease inhibitors, primary screen, biochemical, luminescence, uHTS. AID 2599, 2010. actives 1.8% (n = 330,000). Recombinant SENP6 catalytic domain, aminoluciferin luminescence. Sentrin-specific protease 6 (Homo sapiens), Q9GZR1. inhibition, % at 10 µM;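 active means inhibition above about 50% at the single tested dose, limit read from the data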;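 further: plate controls were DMSO wells with enzyme for no effect and DMSO wells lacking enzyme for full effect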
# Target sequence (Q9GZR1 628-1112 limits assumed): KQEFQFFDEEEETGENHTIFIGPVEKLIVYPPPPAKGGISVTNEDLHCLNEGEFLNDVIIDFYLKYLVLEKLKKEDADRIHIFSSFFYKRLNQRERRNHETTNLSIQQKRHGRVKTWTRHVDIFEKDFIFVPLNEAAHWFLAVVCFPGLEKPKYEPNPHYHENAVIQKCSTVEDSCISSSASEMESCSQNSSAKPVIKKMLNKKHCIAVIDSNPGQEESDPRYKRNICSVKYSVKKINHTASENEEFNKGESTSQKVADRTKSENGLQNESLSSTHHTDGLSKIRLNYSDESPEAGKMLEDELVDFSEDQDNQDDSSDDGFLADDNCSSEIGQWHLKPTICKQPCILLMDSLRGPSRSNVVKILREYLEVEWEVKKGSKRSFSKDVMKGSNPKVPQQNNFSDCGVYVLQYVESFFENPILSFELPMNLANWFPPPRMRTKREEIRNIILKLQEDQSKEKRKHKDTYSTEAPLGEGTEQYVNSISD
# SENP7 inh: SENP7 protease inhibitors, primary screen, biochemical, luminescence, uHTS | Sentrin-specific protease 7 (Homo sapiens), Q9BQF6 | recombinant SENP7, Z-RLRGG-aminoluciferin luminescence, 40 min | inhibition, % at 5 µM | actives 1.5% (n = 330,000) | AID 434973, 2010;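 active means inhibition above about 50% at the single test dose, limit read from the data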;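 further: plate controls were DMSO with enzyme for no effect and no enzyme buffer wells for full effect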
# * hit, by the source's call; · = no result shown. Shown are actives, neighbours in structure and some others; about 2.5% of the full set was active somewhere.
SMILES,SENP1 inh,SENP8 block-1,SENP8 block-2,SENP6 block,SENP7 inh
COc1ccccc1/C=C1\SC(=S)N(CCC(=O)N2CCCCC2CCO)C1=O (stereo not given),-11,51*,0,2,-5
COC1=C(Br)C(=O)c2ncccc2C1=O,8,105*,·,·,·
Cc1cc(C)cc(C(=O)Nc2ccc(N3CCCC3)cc2)c1,-20,12,66*,74*,56*
O=C(O)c1ccc(N=NNc2cccc([N+](=O)[O-])c2)cc1,1,40*,96*,95*,98*
CC(C)NC(=O)C1(C)CCN1C(=O)C(c1ccccc1)c1ccccc1 (stereo not given),2,12,·,·,·
COc1cccc(NC(=S)/C(=C(\[O-])c2ccc(C)c([N+](=O)[O-])c2)[n+]2ccccc2)c1,-38,39*,9,47,3
Cc1cc(O)c(/C=N/Nc2ccc(Cl)cc2)c(=O)o1,-10,-101,80*,85*,56*
CCN(CC)c1ccc(N)cc1,54*,6,2,-2,6
CCOC(=O)n1cc(-c2cnc(CNC(=O)C(C)(c3ccccc3)c3ccccc3)o2)c2ccccc21,·,·,-3,-8,-4
CC(NC(=O)c1ccc(-c2cc(C(F)(F)F)ccc2Cl)o1)c1ccccc1 (stereo not given),2,13,-2,-8,10
Cc1ccc(SCC(=O)OCn2nnc3ccccc3c2=O)cc1C,5,22,-5,-5,-1
CC(C)(C)C(=O)Nc1cc(NC(=O)C(C)(C)C)cc(C(=O)Nc2c[nH]c(=O)[nH]c2=O)c1,1,28,7,-8,6
CCC(=O)Nc1ccc2c(c1)Cc1cc([N+](=O)[O-])ccc1-2,-6,-30,·,·,·
O=C(CSc1nnc(SCc2ccc(Cl)cc2)s1)N/N=C/c1ccc(C(=O)O)cc1,0,13,65*,85*,37
N/C(=N\OCc1ccc([N+](=O)[O-])cc1)c1ccncc1,0,10,2,5,18
Cc1ccc(CC(=O)Nc2ccc(Cl)cn2)cc1,1,18,3,-20,0
COC(=O)[C@]12CCCCC=C1N(Cc1ccc(Cl)cc1Cl)C(=O)[C@H](CC(=O)NCc1cccc(C(F)(F)F)c1)C2,1,7,·,·,·
Cc1ccc(CNC(=O)CNC(=O)[C@@H]2Cc3ccccc3CN2C(=O)OC(C)(C)C)cc1,0,14,-10,-9,2
COc1ccc(NC(C)c2cc(Cl)ccc2O)cc1 (stereo not given),0,47*,-6,-12,-5
Cc1ccc(NC(=S)/C(=C(\[O-])c2ccc(C)c([N+](=O)[O-])c2)[n+]2ccccc2)cc1C,·,·,4,-8,-3
O=C(c1cc(-c2ccco2)on1)N1CCOCC1,-1,10,10,5,5
CN(C)c1ccc(/C=C2\N=C(c3ccc(Cl)c([N+](=O)[O-])c3)NC2=O)cc1,65*,35,10,15,1
O=C(CSc1nnc(NC(=O)c2ccc3c(c2)OCO3)s1)NCc1ccco1,1,-84,0,3,65*
COc1ccc(-c2csc(-c3ccc(O)cc3)n2)cc1,2,-25,-11,-2,2
Cc1cccc(N2CCN(C(C(=O)NCc3ccccc3)c3ccc(F)cc3)CC2)c1C (stereo not given),2,20,·,·,·
SMILES,SENP1 inh,SENP8 block-1,SENP8 block-2,SENP6 block,SENP7 inh
O=C(NCc1ccco1)c1ccc2nc([C@@H]3O[C@H](CO)[C@H](O)[C@H](O)[C@H]3O)[nH]c2c1,1,25,·,·,·
O=C(Nc1ccccn1)c1ccc(C(=O)c2ccccc2)cc1,1,9,19,50,45
Cc1cc2nc(-c3ccc(SCC(=O)Nc4ccc5c(c4)OCCO5)nc3)[nH]c2cc1C,-7,-252,-9,9,31
COc1ccc2nc(NCc3ccccc3)[nH]c2c1,-1,9,-5,-3,3
N#C/C(=C(/O)c1ccc(F)cc1)c1nc2ccccc2s1,-11,-2,82*,87*,51*
C[C@@H]1OC(Nc2ccc(N=Nc3ccccc3)cc2)[C@H](O)[C@H](O)[C@H]1O (stereo not given in full),1,40*,-3,-1,2
COc1ccc(C2=NN(c3ccccc3)C(=O)/C2=C\c2ccc(O)c(OC)c2)cc1,3,55*,1,17,16
O=C(Cc1cccs1)N/N=C\c1ccc([N+](=O)[O-])s1,-7,29,9,34,13
Nc1c(C(=O)NCc2ccc(F)cc2)c2nc3ccccc3nc2n1CCCN1CCOCC1,-33,-250,80*,78*,57*
CCOc1ccc(/C=C2/SC(=S)N(n3c(C)ccc3C)C2=O)cc1,1,41*,-4,2,-7
NC(=S)NN=C(c1ccc(F)cc1)C1CC1,1,-6,·,·,·
CN(Cc1ccc(Cl)cc1)C(=O)CNC(=O)C12CC3CC(CC(C3)C1)C2,4,11,-3,0,-7
N#C/C(=C/c1ccc(-c2cc(C(=O)O)cc(C(=O)O)c2)o1)c1nc2ccccc2s1,·,·,3,-19,3
Cc1cc(O)ccc1N/C=C/c1onc(C)c1[N+](=O)[O-],23,26,47,87*,97*
CCCCC[C@@H](C)N1C[C@H](COCc2ccccc2)Oc2cc(N3CC[C@H](O)C3)ccc2S1(=O)=O,1,14,·,·,·
Cc1ccc2nc(-c3ccc(SCC(=O)Nc4ccc5c(c4)OCCO5)nc3)[nH]c2c1,0,-372,-11,-27,51*
CCCCCOC(=O)c1c(N)n(CCOC)c2nc3ccccc3nc12,-102,-262,63*,9,64*
O=[N+]([O-])c1ccc(O)c(/C=N\N=C2c3ccccc3-c3ccccc32)c1,58*,39,-3,7,4
COc1ccccc1-c1oc2ccccc2c1C#CC1(O)CCCCC1,-13,-475,-4,2,5
O=C(N(c1ccccc1)c1ccccc1)N(c1ccccc1)c1ccccc1,0,-13,-7,-29,0
COc1cc(C)cc(C(=O)O)c1C1=C(O)c2cccc(O)c2C(=O)C1=O,-4,55*,4,-3,5
O=C(Cc1nnc(NC(=O)Nc2ccc(F)cc2)s1)NCc1ccccc1,-4,5,8,-2,5
COC(=O)c1ccccc1NC1=C/C(=N\S(=O)(=O)c2ccc(C(=O)O)cc2)c2ccccc2C1=O,4,-20,90*,73*,24
O=c1c2cc(Cl)ccc2nc(-c2ccc(Cl)c(Cl)c2)n1O,5,-19,15,59*,9
O=C(NCCO)c1ccc2nc(-c3ccco3)c(-c3ccco3)nc2c1,-29,-192,37,56*,23
